Only some compounds are listed: those with a hit (about 3.7% of all), similar ones and a draw of the others.
Arbovirus anti – blocks arbovirus infection | arbovirus infection cell-based antiviral screen | inhibition, % at 10 µM | 0.37% of 200,000 active | AID 1251; in the data active = inhibition above about 30%
Mdm2 ligase inh – Mdm2 E3 ligase (human) inhibition | cell-based MDM2 ubiquitination luciferase reporter, 2 h; 0 = plate control, 100 = twice control, blank-subtracted | signal enhancement, % at 5 µM | 0.11% of 210,000 active;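 active = signal enhancement of 30% or more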;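 also: luminescence tracks abundance of the self-degrading MDM2-luciferase fusion protein; higher signal means inhibition of MDM2 E3 ligase activity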
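Test system: mammalian cells stably expressing self-ubiquitinating, self-degrading MDM2 E3–luciferase fusion; Amount: 2000 cells in each well; Medium: DMEM; Schedule: 4 h settle plus 2 h compound, 37 °C; Technique: SteadyLite luciferase luminescence after 15 min room-temperature reagent incubation; Benchmarks: plate control and blank wells.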
Calpain2 inh – blocks pig calpain II enzyme activity | inhibition, % at 16 µM | AID 1236 | purified calpain II, fluorogenic peptide substrate, 30 min | 0.37% of 220,000 active;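 active = inhibition above about 50%, limit read from the data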
KCC2 mod – KCC2 (human) Cl- transport modulation. 2.2% of 190,000 active. B-score of Tl+ flux slope (higher = more flux/activation; lower = inhibition) at 10 µM. KCC2 cells, thallium flux FluoZin-2 fluorescence;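 active = thallium flux slope and its plate-corrected score both differing from the plate sample mean at a set confidence after two filtering rounds, in either direction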;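 also: slope of fluorescence scaled to starting intensity during 10 to 20 s after thallium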
PKD1 kinase inh – inhibitors of human PKD1 kinase; PKD1 kinase fluorescence polarization assay; AID 797; Q15139; 0.056% of 200,000 active; inhibition, % (test concentration not listed); in the data active = inhibition above about 50%
Target sequence (Q15139 whole entry, looked up): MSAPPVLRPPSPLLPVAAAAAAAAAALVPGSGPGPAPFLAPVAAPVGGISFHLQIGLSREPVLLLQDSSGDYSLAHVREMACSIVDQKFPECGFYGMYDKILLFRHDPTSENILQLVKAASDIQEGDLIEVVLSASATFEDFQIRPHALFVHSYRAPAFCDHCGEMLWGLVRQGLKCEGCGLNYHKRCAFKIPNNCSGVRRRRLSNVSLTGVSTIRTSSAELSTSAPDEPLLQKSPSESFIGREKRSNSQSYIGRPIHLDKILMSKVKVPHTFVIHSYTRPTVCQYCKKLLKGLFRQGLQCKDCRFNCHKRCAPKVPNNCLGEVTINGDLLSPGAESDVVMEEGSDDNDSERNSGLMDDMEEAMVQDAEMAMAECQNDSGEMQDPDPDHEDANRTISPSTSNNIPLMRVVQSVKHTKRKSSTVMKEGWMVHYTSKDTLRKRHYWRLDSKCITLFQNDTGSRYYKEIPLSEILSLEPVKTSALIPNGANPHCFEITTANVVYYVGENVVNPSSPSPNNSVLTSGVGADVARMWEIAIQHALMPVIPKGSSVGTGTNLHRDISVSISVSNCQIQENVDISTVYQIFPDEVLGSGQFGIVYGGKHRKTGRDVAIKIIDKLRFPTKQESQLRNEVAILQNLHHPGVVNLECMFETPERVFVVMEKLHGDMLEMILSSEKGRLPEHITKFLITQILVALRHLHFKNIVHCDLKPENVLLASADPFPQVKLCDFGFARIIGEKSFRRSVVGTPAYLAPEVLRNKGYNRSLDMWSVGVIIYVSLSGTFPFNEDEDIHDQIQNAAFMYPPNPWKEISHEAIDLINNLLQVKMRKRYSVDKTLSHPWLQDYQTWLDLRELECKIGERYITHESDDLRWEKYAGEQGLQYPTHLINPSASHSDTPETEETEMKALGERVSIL
ROMK primary – human ROMK K+ channel modulation, primary screen; P48048; Tet-inducible ROMK, thallium flux fluorescence; actives lie on both sides; B-score at 10 µM; 2% of 130,000 active;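 active = signal ratio slope over the read window, or its plate-corrected B-score, at least 3 SD from the plate mean, either direction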;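 also: B-score of the F/F0 ratio slope over 7 to 12 s after thallium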
KCC2 secondary – KCC2 (human) modulation, secondary assay; shares compounds with KCC2 mod; HEK293-KCC2, thallium flux, FluoZin2 fluorescence; active compounds read high; normalised thallium flux (F/F0 slope) at 10 µM; 15% of 3,700 active;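 active = thallium flux slope above the same plate's solvent-only control mean plus 3 SD; inconclusive = the two replicate wells disagree; inactive = no significant difference from solvent-only control wells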
KCC2 bumet counter – thallium flux despite bumetanide block in KCC2 cells, secondary assay 3; normalized thallium flux at 10 µM; 49% of 3,700 active; shares compounds with KCC2 mod; HEK293-KCC2 + bumetanide/ouabain, thallium flux FluoZin2; active compounds read high;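 active = thallium entry rate above the same plate's blocked-transporter control wells by more than 3 SD; inconclusive = the two repeat wells disagree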;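 also: raw slope of fluorescence over initial fluorescence between 10 and 20 s after thallium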
KCC2 sec2 – KCC2 (human) modulation, second secondary assay | shares compounds with KCC2 mod | HEK293-KCC2, thallium flux FluoZin2 fluorescence; actives lie on both sides; F/F0 rise rate, 10–20 s post-thallium | normalized thallium flux at 10 µM | 23% of 3,700 active;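 active = thallium flux slope more than 3 SD above or below the plate's solvent-only control mean, mostly below; inconclusive = the two repeat wells disagreed; inactive = no significant shift from solvent-only controls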
HEK counter1 – parental HEK flux effect, counter-screen; HEK293 parental cells, thallium flux FluoZin2, ouabain; baseline-ratio fluorescence slope, 10–20 s after thallium; thallium flux rate (normalised fluorescence) at 10 µM; shares compounds with KCC2 mod; 46% of 3,700 active;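 active = thallium flux rate significantly above the same plate's solvent-only control wells, beyond their mean plus 3 SD; inconclusive = the two replicate wells gave conflicting results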
KCC2 ouabain – confirmation of human KCC2 modulators with ouabain; shares compounds with KCC2 mod; HEK293-KCC2, thallium flux FluoZin2 fluorescence; bidirectional: low = inhibitor, high = activator; raw Tl+ flux slope (below DMSO = inhibition, above = activation) at 10 µM; 48% of 3,700 active; AID 1717;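 active = thallium flux slope beyond 3 SD from same-plate DMSO control mean in most replicates, usually higher, sometimes lower; inconclusive = repeat tests gave conflicting results; inactive = no significant difference from controls in most replicates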;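 also: slope of initial-normalized fluorescence between seconds 10 and 20 after thallium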
HEK293 Tl flux2 – acts in parental HEK cells, second KCC2 counter-screen; shares compounds with KCC2 mod; HEK293 parental, thallium flux FluoZin-2 fluorescence slope; thallium flux slope at 10 µM; 33% of 3,700 active; AID 1718;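 active = thallium flux slope above the same plate's solvent-control mean plus 3 SD in both duplicate wells; inconclusive = duplicate wells that disagreed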;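 also: run without ouabain in cells lacking the KCC2 cotransporter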
Each line names hits and unclear results; the compound was inactive in the other large screens (follow-up assays come after a bar, where shown).

CC(C)c1ccc(OCC(=O)Nc2cccc(C(=O)Nc3ccccc3C(=O)O)c2)cc1	KCC2 mod -5 | KCC2 secondary inactive | KCC2 bumet counter inactive | KCC2 sec2 inactive | HEK counter1 0.0057 | KCC2 ouabain 0.016 | HEK293 Tl flux2 inactive
CSCCC(NC(=O)COc1cccc2ccccc12)C(=O)O (stereo unspecified)	none (no result: Arbovirus anti, PKD1 kinase inh, ROMK primary)
O=C(NC(=S)NNC(=O)[C@H]1C[C@@H]1c1ccccc1)c1ccc(F)cc1	KCC2 mod 20 (no result: Arbovirus anti, PKD1 kinase inh, ROMK primary) | KCC2 secondary inactive | KCC2 bumet counter 0.02 | KCC2 sec2 inactive | HEK counter1 0.02 | KCC2 ouabain 0.03 | HEK293 Tl flux2 0.021
Fc1ccccc1N1CCN(c2ncnc3nc[nH]c23)CC1	none (no result: Arbovirus anti, PKD1 kinase inh)
Cc1ccc(C(=O)Nc2nnc(-c3ccco3)o2)cc1	none (no result: ROMK primary)
COc1cc(OC)cc(C2=NC3(CCC(C)CC3)NC2=S)c1 (stereo unspecified)	KCC2 mod 17.5 | KCC2 secondary inactive | KCC2 bumet counter 0.0194 | KCC2 sec2 inactive | HEK counter1 0.0247 | KCC2 ouabain inconclusive | HEK293 Tl flux2 inactive
CC1CCCC(C)N1C(=O)CSc1nnc(C2CCCCC2)o1 (stereo unspecified)	none (no result: ROMK primary)
COC(=O)c1sc(NC(=O)c2ccc(Cn3cc(Cl)cn3)o2)c(C#N)c1C	none (no result: KCC2 mod) | KCC2 secondary inactive | KCC2 bumet counter inactive | KCC2 sec2 inactive | HEK counter1 inactive | KCC2 ouabain 0.042 | HEK293 Tl flux2 inactive
CCOC(=O)c1cc(C)n(Cc2cccc(OC)c2OC)c1C	none (no result: KCC2 mod) | KCC2 secondary inactive | KCC2 bumet counter inactive | KCC2 sec2 inactive | HEK counter1 inactive | KCC2 ouabain inactive | HEK293 Tl flux2 inactive
Cc1ccc(S(=O)(=O)N2CCCCC2)cc1NC(=O)c1ccc2c(c1)OCO2	none (no result: ROMK primary)
O=C(O)CCn1c(-c2ccccc2)cc2ccccc21	KCC2 mod -6.43 | KCC2 secondary inactive | KCC2 bumet counter inactive | KCC2 sec2 inactive | HEK counter1 inactive | KCC2 ouabain 0.0127 | HEK293 Tl flux2 inactive
O=C(c1ccco1)c1cn(CC(=O)N2CCCc3ccccc32)c2ccccc12	none
Cc1cccc(C=Nc2ccccc2C(N)=O)c1	KCC2 mod -4.7 | KCC2 secondary inactive | KCC2 bumet counter inactive | KCC2 sec2 inactive | HEK counter1 inactive | KCC2 ouabain inactive | HEK293 Tl flux2 inactive
COC(=O)N/N=C1/C/C(=N\NC(=O)OC)c2ccccc21	none
Cc1ccc(SCc2cc(=O)n(C)[nH]2)cc1	none
NC(=O)c1ccccc1NC(=S)NC(=O)c1ccc(Br)o1	none
COCCSc1nnc(NC(=O)C2CC(=O)N(c3ccc(Cl)cc3)C2)s1 (stereo unspecified)	none
Cc1oc(-c2ccc(Cl)cc2)nc1CS(=O)CC(=O)NCc1cccs1 (stereo unspecified)	KCC2 mod -3.6 (no result: ROMK primary) | KCC2 secondary inactive | KCC2 bumet counter inactive | KCC2 sec2 inactive | HEK counter1 inactive | KCC2 ouabain inactive | HEK293 Tl flux2 inactive
O=C(Nc1ccc(S(=O)(=O)N2CCOCC2)cc1)c1ccc(CN2CCc3ccccc3C2)cc1	none (no result: ROMK primary)
O=C(O)CCCN(Cc1cccc(Br)c1)S(=O)(=O)c1ccc(Br)cc1	KCC2 mod -5.5 | KCC2 secondary inactive | KCC2 bumet counter inactive | KCC2 sec2 0.029 | HEK counter1 inactive | KCC2 ouabain 0.012 | HEK293 Tl flux2 inactive
CCOc1ccccc1/C=N/Nc1nc2c(N)ncnc2n1[C@H]1O[C@@H](CO)[C@H](O)[C@@H]1O	none (no result: Arbovirus anti, PKD1 kinase inh, ROMK primary)
COc1cc(C#N)ccc1OCC(=O)Nc1cccc(S(=O)(=O)N2CCCC2)c1	none
N#Cc1nc(Cc2cccc3ccccc23)oc1NCC1CCCO1 (stereo unspecified)	none (no result: KCC2 mod) | KCC2 secondary inactive | KCC2 bumet counter inactive | KCC2 sec2 inconclusive | HEK counter1 inactive | KCC2 ouabain 0.0157 | HEK293 Tl flux2 inactive
Cc1ccc(-n2[nH]c(C)c(C=Nc3ccc(C)cn3)c2=O)cc1	KCC2 mod 9.4 (no result: ROMK primary) | KCC2 secondary inactive | KCC2 bumet counter 0.02 | KCC2 sec2 inactive | HEK counter1 0.022 | KCC2 ouabain inconclusive | HEK293 Tl flux2 0.014
Cc1nn(C)c(C)c1/C=C1/SC(=S)NC1=O	KCC2 mod -4 | KCC2 secondary inactive | KCC2 bumet counter inactive | KCC2 sec2 0.026 | HEK counter1 inactive | KCC2 ouabain 0.014 | HEK293 Tl flux2 inactive
CCC1CCCCN1C(=S)NC(=O)c1ccc(F)c(S(=O)(=O)N2CCOCC2)c1 (stereo unspecified)	KCC2 mod 3.2 (no result: ROMK primary) | KCC2 secondary inconclusive | KCC2 bumet counter 0.019 | KCC2 sec2 inactive | HEK counter1 0.01 | KCC2 ouabain 0.029 | HEK293 Tl flux2 inconclusive
COCCN(CCOC)C(=O)c1ccc(SCc2ccc(C)cc2)c([N+](=O)[O-])c1	KCC2 mod -4.4 | KCC2 secondary inactive | KCC2 bumet counter inactive | KCC2 sec2 inactive | HEK counter1 inactive | KCC2 ouabain 0.015 | HEK293 Tl flux2 inactive
O=C(Nc1ccc(Cl)c(Cl)c1)N(CCCN1CCOCC1)Cc1cccs1	KCC2 mod -3 (no result: ROMK primary) | KCC2 secondary inactive | KCC2 bumet counter inactive | KCC2 sec2 inactive | HEK counter1 inactive | KCC2 ouabain inactive | HEK293 Tl flux2 inactive
COc1ccc(C(=O)NNC(=S)NC(=O)c2ccc(Br)o2)cc1OC	KCC2 mod 6.3 | KCC2 secondary inactive | KCC2 bumet counter 0.021 | KCC2 sec2 0.038 | HEK counter1 0.02 | KCC2 ouabain inconclusive | HEK293 Tl flux2 0.021
COc1cnc(-c2ccccc2)[nH]c1=O	none (no result: ROMK primary)
CCN(C(=O)CN1CCN(c2cccc(C(F)(F)F)c2)CC1)c1c(N)n(Cc2ccccc2)c(=O)[nH]c1=O	none
CCc1cccc(CC)c1NC(=S)NCCc1c(C)[nH]c2ccccc12	KCC2 mod -3.75 (no result: Mdm2 ligase inh) | KCC2 secondary inactive | KCC2 bumet counter inconclusive | KCC2 sec2 inactive | HEK counter1 inconclusive | KCC2 ouabain inactive | HEK293 Tl flux2 inactive

Screens as filed in PubChem.
